# PAFAH1B2 FP inh: PAFAH1B2 enzyme inhibitors, primary screen, biochemical, fluorescence polarization, human | AID 492953, 2010 | recombinant PAFAH1B2, FP-rhodamine activity probe | inhibition, % at 3.39 µM | Platelet-activating factor acetylhydrolase IB subunit alpha2 (Homo sapiens), P68402 | 340,000 tested, 1.2% active;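 active = inhibition above the mean of all tested compounds plus 3 SD, cut at about 24% in these data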;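 also: 0% = enzyme with DMSO and 100% = wells lacking PAFAH1B2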
# ARFGAP1 inh: inhibitors of rat ARFGAP1 GAP activity, primary screen, biochemical, fluorescence polarization, GDP tracer. Arfgap1-stimulated ARF1 GTP hydrolysis, GDP FP detection. inhibition, % at 16.5 µM. 360,000 tested, 0.26% active;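 active = inhibition above a per-plate limit, mean inhibition of low control wells plus 3 SD, cut at about 25% in these data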;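 also: 0% = DMSO wells with enzyme and 100% = wells lacking Arfgap1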
#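 system = rat Arfgap1 catalytic domain, aa 1-136 | technique = FP, GDP Alexa 633 tracer displaced from anti-GDP antibody, 620/688 nm | compound = one concentration, 16.5 µM, DMSO 1.26% | medium = HEPES-based buffer, pH 7.5 | timing = compound-enzyme preincubation 20 min, reaction 120 min, detection 60 min, 25 °C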
# pPAFAH inh: pPAFAH enzyme inhibitors, primary screen, biochemical, fluorescence polarization, human | Platelet-activating factor acetylhydrolase (Homo sapiens), Q13093 | 330,000 tested, 1.5% active | inhibition, % at 3.39 µM | recombinant pPAFAH, FP-rhodamine probe fluorescence polarization | AID 463082, 2010;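 active = inhibition above the mean inhibition across the screen plus 3 SD, cut at about 25% in these data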;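 also: inhibitors block binding of the rhodamine activity-based probe so polarization drops; 0% = enzyme with DMSO and 100% = wells lacking pPAFAH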
# PAFAH1B3 inh: PAFAH1B3 enzyme inhibitors, primary screen, biochemical, fluorescence polarization, human; Platelet-activating factor acetylhydrolase IB subunit alpha1 (Homo sapiens), Q15102; recombinant PAFAH1B3, FP-rhodamine probe; inhibition, % at 3.39 µM; 340,000 tested, 0.28% active;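 active = inhibition above the screen-wide average of all tested compounds plus 3 SD, cut at about 25% in these data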;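 also: 0% = enzyme with DMSO only and 100% = wells lacking PAFAH1B3 protein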
# Target sequence (Q15102 whole entry, looked up): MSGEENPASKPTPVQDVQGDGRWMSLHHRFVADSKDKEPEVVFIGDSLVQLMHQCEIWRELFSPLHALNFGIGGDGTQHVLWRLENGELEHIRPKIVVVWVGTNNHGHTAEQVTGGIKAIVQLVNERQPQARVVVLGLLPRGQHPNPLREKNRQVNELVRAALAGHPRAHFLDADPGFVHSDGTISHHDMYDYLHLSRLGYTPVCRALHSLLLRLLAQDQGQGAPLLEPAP
# PAFAH2 FP inh: PAFAH2 enzyme inhibitors, primary screen, biochemical, fluorescence polarization, human; Platelet-activating factor acetylhydrolase 2, cytoplasmic (Homo sapiens), Q99487; recombinant PAFAH2, FP-rhodamine activity probe; inhibition, % at 3.39 µM; 340,000 tested, 0.99% active; AID 492956, 2010;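 active = inhibition above the mean over all tested compounds plus 3 SD, cut at about 30% in these data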;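 also: inhibitors block probe labeling of enzyme so polarization drops; 0% = enzyme with DMSO and 100% = wells lacking PAFAH2 protein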
# ASAP1 GAP inh: inhibitors of human ASAP1 ArfGAP activity, primary screen, biochemical, fluorescence polarization | inhibition, % at 16.5 µM | 360,000 tested, 0.19% active | ASAP1-stimulated ARF1 GTP hydrolysis, GDP FP detection; in the data active = inhibition above about 25%;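 also: 0% = vehicle with enzyme and substrate and 100% = no enzyme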
# ARFGAP1 confirm: ARFGAP1 inhibitor hit confirmation, biochemical, fluorescence polarization, triplicate; shares compounds with ARFGAP1 inh; ARFGAP1-stimulated ARF1 GTP hydrolysis, GDP tracer FP; inhibition, % at 16.5 µM; 890 tested, 30% active; AID 651608, 2012;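 active = average inhibition over triplicates above the hit cutoff set in the earlier primary screen, cut at about 25% in these data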;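 also: 0% = Arfgap1 plus ARF1-GTP with DMSO and 100% = wells lacking Arfgap1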
# Target sequence (Q62848 whole entry, looked up): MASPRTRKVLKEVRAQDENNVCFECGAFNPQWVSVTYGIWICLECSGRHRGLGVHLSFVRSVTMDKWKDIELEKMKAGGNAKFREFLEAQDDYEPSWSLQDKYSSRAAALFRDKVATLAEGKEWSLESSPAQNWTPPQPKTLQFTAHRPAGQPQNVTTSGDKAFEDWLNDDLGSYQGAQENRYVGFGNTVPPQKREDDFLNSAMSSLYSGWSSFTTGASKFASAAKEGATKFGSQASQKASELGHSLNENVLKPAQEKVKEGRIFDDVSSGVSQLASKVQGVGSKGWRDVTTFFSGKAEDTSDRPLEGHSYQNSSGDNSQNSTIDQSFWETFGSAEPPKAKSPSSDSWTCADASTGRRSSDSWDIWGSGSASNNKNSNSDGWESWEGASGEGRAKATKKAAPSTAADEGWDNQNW
# An asterisk follows results filed as active; / = no result given; + = active, no number. In the library only some 2.7% were active in any assay of this set; here they are far more common.
SMILES,PAFAH1B2 FP inh,ARFGAP1 inh,pPAFAH inh,PAFAH1B3 inh,PAFAH2 FP inh,ASAP1 GAP inh,ARFGAP1 confirm
CCN1CCN(Cc2ccc(NC(=O)c3cc(NC(=O)C(=O)c4c[nH]c5ccccc45)cc(OC)c3)cc2C(F)(F)F)CC1,-23,46*,-43,-30,-68,20,36*
COc1ccc(-c2nc(C(=O)NCCCN3CCOCC3)cc3c2[nH]c2ccccc23)cc1OC,3,28*,9,3,-1,17,14
CCC(=O)Nc1ccc(-c2ccc(NC(=O)CC)c(OC)c2)cc1OC,6,17,6,2,-2,-3,/
C=CCn1c(C)cc(-c2csc(NCC)n2)c1C,3,15,-7,4,14,13,/
CC(C)(C)CC(C)(C)NC(=O)/C=C/C(=O)O,-2,25*,1,2,1,-16,-2
CN(C)CC[C@@H](c1ccc(Cl)cc1)c1ccccn1,0,3,-3,1,1,0,/
Cc1ccc2nc(N3C(=O)C(O)=C(C(=O)c4ccc(C)o4)C3c3cccc(O)c3)sc2c1 (stereo not drawn),-3,34*,5,5,13,19,52*
CC(=O)N1CCN(c2ccc(NCc3ccc(Br)o3)cc2)CC1,1,-3,11,11,3,6,/
COC(=O)[C@]12C[C@H](CC(=O)NCc3ccc(OC)c(OC)c3)C(=O)N(CCC3=CCCCC3)C1=C[C@H](C(C)(C)C)O[C@@H]2C,/,8,/,/,/,-11,/
CCOc1ccc2nc(NC(=O)Cn3cnc4c3c(=O)n(C)c(=O)n4C)sc2c1,6,27*,-6,4,-5,12,7
Cn1c(=O)cc(SCC(=O)NCCCN2CCN(c3ccc(F)cc3)CC2)c2ccccc21,0,38*,3,-8,2,1,8
COc1ccc(CCNC(=O)C2CCN(S(=O)(=O)c3ccc(Cl)cc3)CC2)cc1OC,9,13,2,9,-1,-3,/
Cc1ccc(N2C(=O)c3ccccc3C2=O)cc1,7,-5,-7,-1,4,4,/
NS(=O)(=O)c1ccc(NC2(C(=O)O)CCCC2)cc1,5,7,3,6,5,8,/
COc1ccc(S(=O)(=O)N2CCCCCC2)cc1N(C)S(=O)(=O)c1ccccc1,4,26*,5,-2,9,10,1
Cc1ccc(S(=O)(=O)Nc2ccc(NC(=O)Nc3cccc(C(F)(F)F)c3)cc2)cc1,7,30*,-1,3,-53,22,29*
c1ccc2c(c1)COc1c3ncccc3nn1-2,/,+,/,/,/,2,-2
CC(C)CNc1cccc2c1S(=O)(=O)N[C@@H](C)CO2,/,12,/,/,/,2,/
COC(=O)c1cc2c(c3c4cc(F)ccc4n(S(=O)(=O)c4ccccc4)c13)C(=O)N(C)C2,/,1,/,/,/,9,/
CCOC(=O)Cc1cc(=O)[nH]c(Nc2nc3ccccc3o2)n1,7,0,14,8,8,-17,/
Cc1cc(=O)oc(C)c1C(=O)N1CCN(C)CC1,5,25*,-2,4,-1,13,-1
COc1cccc(-c2csc(N3CCN(C(=O)Nc4ccc(Cl)cc4)CC3)n2)c1,-6,28*,-1,-4,-20,3,6
COc1ccc(Sc2cccc3c2S(=O)(=O)N(C2CC2)C[C@@H](COCc2ccccc2)O3)cc1OC,/,5,/,/,/,3,/
O=c1[nH]n2c(=O)c3c([nH]c2c1N=Nc1cccc(Cl)c1)CCC3,10,-6,24,3,16,15,/
C=CCn1c2ccccc2c2nnc(SCCCn3c(=O)[nH]c4ccccc43)nc21,-3,40*,/,2,5,-12,5
SMILES,PAFAH1B2 FP inh,ARFGAP1 inh,pPAFAH inh,PAFAH1B3 inh,PAFAH2 FP inh,ASAP1 GAP inh,ARFGAP1 confirm
O=S1(=O)N[C@H](c2ccccc2)COc2cc(Br)ccc21,/,7,/,/,/,7,/
C[C@@H]1CN([C@@H](C)CO)C(=O)CCCn2cc(nn2)CO[C@H]1CN(C)C(=O)Cc1ccccc1,/,-4,/,/,/,0,/
C#CCN(Cc1cccc(F)c1)C(=O)c1nnc2c3cc(F)ccc3n(S(=O)(=O)c3ccc(OC)cc3)c2n1,/,13,/,/,/,10,/
CCOC(=O)Cc1cc(=O)c2cc(C)ccc2[nH]1,8,39*,9,4,11,1,-3
COc1ccc(S(=O)(=O)N2CCN(Cc3cc(OC)c(OC)cc3OC)CC2)cc1,7,27*,2,11,2,13,-11
CC(=O)N1CCN(c2ccc(N3CCN(C(C)=O)[C@@H](C)C3)c(C)c2)[C@@H](C)C1,/,-8,/,/,/,-7,/
COc1ccccc1/C=C/C(=O)OCC(=O)NCCC1=CCCCC1,-5,10,18,10,25,12,/
O=C(Cc1ccccc1)NCc1n[nH]c(=S)n1-c1ccc(Br)cc1,8,-4,6,10,-5,-12,/
C=CCn1c(=NC(=O)c2cccs2)sc2cccc(OC)c21,-3,31*,-8,0,-11,-1,0
Cc1cccc(N(C)S(=O)(=O)c2c[nH]c3ccc([N+](=O)[O-])cc23)c1,1,26*,7,2,-4,10,5
O=C(NCc1ccccc1)c1cc(C2CCCCN2C(=O)OCCF)on1 (stereo not drawn),/,25*,/,/,/,-13,3
COc1cccc(CN(C)C(=O)[C@H]2O[C@@H](n3cnc4c(=O)[nH]c(N)nc43)[C@H](O)[C@@H]2O)c1,/,-9,/,/,/,-4,/
O=C(N[C@H](C(=O)N1CCC[C@H]1C(=O)NC1CCCC1)C1CCCCC1)c1ccco1,/,-3,/,/,/,-3,/
CC1(C)Cc2ccccc2-c2nnc(SCC(=O)N3CCc4ccccc43)n21,-1,27*,-1,-5,-3,22,24
CNS(=O)(=O)c1cccc(C(=O)NCC(c2cccs2)N2CCOCC2)c1 (stereo not drawn),4,26*,3,3,4,2,-1
COc1ccc(N2CC(C(=O)Nc3ccc(S(=O)(=O)Nc4nccs4)cc3)CC2=O)c(OC)c1 (stereo not drawn),-2,25*,5,8,4,2,0

# Assay outcomes deposited in PubChem BioAssay by The Scripps Research Institute Molecular Screening Center.
